A short description of data set [1]: Antiproliferative activity against human HuH7 cells assessed as growth inhibition incubated for 48 hrs by MTT assay. Conditions: Huh-7, 48 h. The format is functional, cell-based. A digest of the protocol: (§1)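 Cell lines were grown at 37 °C in 5% CO2 with 10% FBS and penicillin/streptomycin, in DMEM for HuH7 and LN229 and in RPMI-1640 for BxPC3 and MCF7. Cells were seeded at 10^5 per well and left 24 h to attach. Compounds were then added at […] for 48 h. MTT at 1 mg/mL was applied for 2 h at 37 °C in the dark, formazan was dissolved in DMSO and read at 570 nm. Results are relative to 0.5% DMSO vehicle control, with IC50 by linear/polynomial regression, in triplicate.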

Another data set deals with MCF7. Briefly: Antiproliferative activity against human MCF7 cells assessed as growth inhibition incubated for 48 hrs by MTT assay. The data set is classed as functional, cell-based. The conditions noted are these: MCF7, 48 h. In short, it runs like this: as §1
A general note: Tetrazolium assays rely on reduction of a dye to a coloured formazan, in cell work by metabolically active cells.

A short description of data set [2]: Antiproliferative activity against human LN229 cells assessed as growth inhibition incubated for 48 hrs by MTT assay. The format is functional, cell-based. Conditions: LN-229, 48 h. A digest of the protocol: as §1
Data set [3] in a line: Antiproliferative activity against human BxPC3 cells assessed as growth inhibition incubated for 48 hrs by MTT assay. Conditions: BXPC-3, 48 h. The data set is classed as functional, cell-based. In short, it runs like this: as §1
The nature of data set [4]: Cytotoxicity against human LN229 cells assessed as growth inhibition at 0.6 uM incubated for 48 hrs by MTT assay relative to control. The format is functional, LN-229. More on the design: scale not given: the % may be the effect or the level left.
Data set [5] is described as follows: (§2) Cytotoxicity against rat H9c2 cells assessed as cell growth at 2.5 uM incubated for 48 hrs by MTT assay relative to control. The data set is classed as cell-based. Conditions: H9c2 cells, read-out: Activity.
Data set [6] has as its system H9c2. Description: Cytotoxicity against rat H9c2 cell membrane assessed as induction of lipid peroxidation at 2.5 uM incubated for 48 hrs by TBARS method. The data set is classed as cell-based. Conditions: h9c2, 48 h. In short, it runs like this:
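H9C2 cells were treated for 48 h at […] and lysed in ice-cold Tris/NaCl/EDTA/1% Triton with protease inhibitors. Membranes were pelleted at 1200 g for 10 min and the protein content measured. Membrane aliquots were heated at 100 °C for 30 min in 15% TCA/0.3% TBA in 0.12 N HCl, cooled and centrifuged, and the TBA adduct read at 532 nm. Values are per mg protein, mean ± SEM, n=3.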

For data set [7], the system named is H9c2. The description is as §2. The format is cell-based. The conditions noted are these: h9c2, 48 h, 2.5 µM.
A short description of data set [8]: Drug uptake in human LN229 cell cytoplasm at 0.6 uM incubated for 48 hrs by confocal microscopy. The data set is classed as ADME, cell-based. The conditions noted are these: ln229, 48 h. In short, it runs like this:
(§3)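 LN229 cells were treated for 48 h at […] and fixed in 4% paraformaldehyde. Nuclei were counterstained with DAPI and vimentin immunostained. Compound localisation was imaged by its red signal using confocal microscopy.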

The test system of data set [9] is LN-229. Description: Inhibition of glucose uptake in human LN229 cells assessed as glucose concentration per ug protein at 0.6 uM incubated for 48 hrs by liquid scintillation method (reference value: 98 +/- 8 mg/dl/ug protein). The data set is classed as functional.
In data set [10] the test system is LN-229. Description: Induction of cell differentiation in human LN229 cells assessed as vimentin remodelling at 0.6 uM incubated for 48 hrs by immunostaining method. The format is functional, cell-based. A digest of the protocol: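 LN229 cells were treated for 48 h at […], fixed in 4% paraformaldehyde and permeabilised 5 min in 1% Triton. They were stained with anti-vimentin (1:1000) followed by Cy3 anti-rabbit IgG (1:200, 45 min), with DAPI nuclei, and imaged by confocal microscopy.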

Data set [11] in a line: Down regulation of AKT expression in human LN229 cells at 0.6 uM incubated for 48 hrs by Western blot method. The format is functional, cell-based. The conditions noted are these: LN-229. In short, it runs like this:
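LN229 cells grown in DMEM with 10% FBS and penicillin/streptomycin at 37 °C, 5% CO2, treated 48 h. Cells washed in ice-cold PBS/BSA and lysed in Triton/deoxycholate buffer with protease inhibitors. Equal protein run on SDS-PAGE, then nitrocellulose. Anti-AKT overnight in TBS/1% milk/0.05% Tween 20; tubulin also probed. HRP secondary 1 h at room temperature.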
In general terms: In western blotting, separated proteins are transferred to a membrane and probed.

Data set [12] concerns LN-229. Description: Induction of lipid peroxidation in human LN229 cells assessed as increase in TBARS level at 0.6 uM incubated for 48 hrs by TBARS assay. The format is functional. In short, it runs like this:
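LN229 cells in DMEM with 10% FBS, treated 48 h. Lysed in ice-cold Tris/NaCl/EDTA/1% Triton with protease inhibitors, spun 1200 g for 10 min; membrane pellet redissolved and protein measured. Membranes heated with 15% TCA/0.3% TBA in 0.12 N HCl at 100 °C for 30 min, cooled, spun 15,000 g, read at 532 nm. TBARS expressed per mg protein; mean of three experiments.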

The subject of data set [13] is LN-229. Briefly: Inhibition of glucose uptake in human LN229 cells assessed as glucose concentration per ug protein at 0.6 uM incubated for 48 hrs by liquid scintillation method relative to control. The format is functional.
For data set [14], the system named is LN-229. Briefly: Induction of apoptosis in human LN229 cells assessed as caspase-3 activation at 0.6 uM incubated for 48 hrs by cell-free caspase-3 activity assay.
The nature of data set [15]: Drug uptake in human LN229 cell nucleus at 0.6 uM incubated for 48 hrs by confocal microscopy. The data set is classed as ADME, cell-based. Conditions: ln229, 48 h. In short, it runs like this:
as §3

Broadly, the IC50 is the midpoint of a concentration-inhibition curve.

The source made the active and inactive calls. The rule behind the calls is not given here.

Turning to `O=C(CNc1ccc(Cl)cc1)NC1(CO)CSC2=C1C(=O)c1ccccc1C2=O` (configuration not stated), the IC50 in [1] turned out to be 3510 nM; in the data set on MCF7, 2120 nM; in [2] it was 1230 nM; in data set [3], 2180 nM.

On to `Cl.O=C(CN1CCCCC1)N[C@@]1(C(=O)NCc2ccc(Cl)cc2)CSC2=C1C(=O)c1ccccc1C2=O`, for which the Activity in data set [4] is 50%.

Take `O=C(NC1(C(=O)NCc2ccc(Cl)cc2)CSC2=C1C(=O)c1ccccc1C2=O)c1ccc(Cl)cc1` (configuration not stated): the IC50 in [1] was 440 nM; in the data set with MCF7, 470 nM; in data set [2] it was 320 nM; in [3] it was 660 nM. Further, the viability at 48 h, 2.5 µM in [5] turned out to be 61%. For the same molecule, in the data set with H9c2 [6], the Activity entry was “Toxic”.

Take `Cl.O=C(CN1CCCCC1)NC1(C(=O)NCc2ccc(Cl)cc2)CSC2=C1C(=O)c1ccccc1C2=O` (configuration not stated): the IC50 in [1] came out at 1020 nM; with MCF7, 820 nM; in data set [2] it was 610 nM; in data set [3], 830 nM. In addition, the Activity result in the data set with H9c2 [7] is “Non-toxic”; in the data set with H9c2 [6] it was “Non-toxic”; in data set [4], 50%; with LN-229 [9] it was 215 mg/dL. Moreover, the Drug uptake result in data set [8] is on record as “Active”. Moreover, the result with LN-229 [10] was Active. Besides, the fold change (FC) was 2 in [11], 5 in the data set on LN-229 [12], 2.2 in the data set with LN-229 [13] and 3 in the data set on LN-229 [14].

On to `Cl.O=C(CN1CCCCC1)NC1(CO)CSC2=C1C(=O)c1ccccc1C2=O` (configuration not stated), for which the IC50 in data set [1] came to 960 nM; with MCF7, 1260 nM; in [2] it was 510 nM; in [3] it was 2510 nM. Also, the viability at 48 h, 2.5 µM in data set [5] came to 83%. For the same molecule, the Activity result with H9c2 [6] is given as “Toxic”.

In the case of `COc1cccc2c1C(=O)c1c(O)c3c(c(O)c1C2=O)C[C@@](O)(C(=O)CO)C[C@@H]3O[C@H]1C[C@H](N)[C@H](O)[C@H](C)O1` [DOXORUBICIN], the IC50 came out at 1110 nM in [1], 2250 nM in data set [2] and 1780 nM in data set [3]. The viability at 48 h, 2.5 µM in [5] was determined as 53%. Moreover, the values for the Activity entry with H9c2 [6] and with LN-229 [9] were “Toxic” and 120 mg/dL, respectively. Also, the Drug uptake result in [15] is “Active”.

As for `O=C(CNCc1ccc(Cl)cc1)NC1(CO)CSC2=C1C(=O)c1ccccc1C2=O` (configuration not stated), the IC50 in data set [1] worked out at 3900 nM; in the data set on MCF7 it was 1720 nM; in data set [2], 1250 nM; in data set [3] it was 1680 nM.

As for `O=C(NC1(CO)CSC2=C1C(=O)c1ccccc1C2=O)c1ccc(Cl)cc1` (configuration not stated), the half-inhibitory concentration (IC50) (in [1]; in the data set with MCF7; in data set [2]; in data set [3]) was > 10000 nM in each case.

`Cl.O=C(CN1CCCCC1)N[C@]1(C(=O)NCc2ccc(Cl)cc2)CSC2=C1C(=O)c1ccccc1C2=O`: the Activity in data set [4] is given as 48%.

Source of the values: ChEMBL document CHEMBL3621080, “Dihydrithieno[2,3-b]naphto-4,9-dione analogues as anticancer agents: Synthesis and in cell pharmacological studies” (Eur J Med Chem, 2015).
